Experiment [1] concerns the target T1, Dual specificity mitogen-activated protein kinase kinase 5 (Homo sapiens) (UniProt Q13163).
T1 sequence (whole entry): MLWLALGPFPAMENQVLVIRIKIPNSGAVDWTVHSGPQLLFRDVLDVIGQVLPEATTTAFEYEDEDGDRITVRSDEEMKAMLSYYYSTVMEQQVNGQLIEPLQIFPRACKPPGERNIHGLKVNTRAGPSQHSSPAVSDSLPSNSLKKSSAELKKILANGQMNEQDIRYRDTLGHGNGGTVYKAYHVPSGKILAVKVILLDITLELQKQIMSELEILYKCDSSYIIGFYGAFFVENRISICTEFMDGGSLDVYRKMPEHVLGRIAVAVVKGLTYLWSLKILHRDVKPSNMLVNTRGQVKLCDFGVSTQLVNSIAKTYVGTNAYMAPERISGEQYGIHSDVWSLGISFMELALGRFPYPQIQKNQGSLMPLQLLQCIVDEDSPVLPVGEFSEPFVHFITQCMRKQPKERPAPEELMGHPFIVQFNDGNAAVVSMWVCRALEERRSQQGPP
Description: Inhibition of human MEK5 (98 to 448 residues) expressed in mammalian expression system assessed as enzyme activity at 1 uM by KINOMEScan assay relative to control. Further details: scale not given: the % may be the effect or the level left. Summed up: (§1)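 In vitro ATP-site competition binding assay across a panel of 456 kinases, with compound tested at 1 and 10 μM.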

Experiment [2] addresses Vascular endothelial growth factor receptor 2 (Homo sapiens) (UniProt P35968). Description: Inhibition of human VEGFR2 (787 to 1253 residues) expressed in mammalian expression system assessed as enzyme activity at 1 uM by KINOMEScan assay relative to control. More on the design: scale not given: the % may be the effect or the level left. An outline of the steps:
as §1

The target of experiment [3] is Actin-related protein 2/3 complex subunit 2 (Homo sapiens) (UniProt O15144). Put plainly: Binding affinity to ARPC2 in human NCI-H23 cells at 1 uM by mass spectrometry based pull down assay. The format is cell-based.
The target in experiment [4] is Protein arginine N-methyltransferase 5 (Homo sapiens) (UniProt O14744). Description: Binding affinity to PRMT5 in human NCI-H23 cells at 1 uM by mass spectrometry based pull down assay. The format is cell-based.
Protein arginine N-methyltransferase 5 (Homo sapiens), sequence (O14744 whole entry): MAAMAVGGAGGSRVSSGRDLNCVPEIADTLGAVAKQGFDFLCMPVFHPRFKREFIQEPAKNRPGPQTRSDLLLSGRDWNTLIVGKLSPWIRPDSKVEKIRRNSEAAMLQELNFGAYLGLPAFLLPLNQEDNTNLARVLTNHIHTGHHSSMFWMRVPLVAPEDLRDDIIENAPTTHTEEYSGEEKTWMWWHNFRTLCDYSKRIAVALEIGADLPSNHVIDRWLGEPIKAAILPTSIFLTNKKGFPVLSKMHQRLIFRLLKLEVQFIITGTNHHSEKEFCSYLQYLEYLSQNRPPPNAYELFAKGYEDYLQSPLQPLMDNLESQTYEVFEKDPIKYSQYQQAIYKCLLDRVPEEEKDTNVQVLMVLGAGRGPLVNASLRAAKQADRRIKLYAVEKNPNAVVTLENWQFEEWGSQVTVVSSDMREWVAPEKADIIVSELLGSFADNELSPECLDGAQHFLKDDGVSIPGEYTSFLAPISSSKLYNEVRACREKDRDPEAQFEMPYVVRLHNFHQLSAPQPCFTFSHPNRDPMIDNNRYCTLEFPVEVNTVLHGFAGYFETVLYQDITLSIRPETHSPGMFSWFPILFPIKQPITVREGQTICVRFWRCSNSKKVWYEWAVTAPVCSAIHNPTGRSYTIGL
Experiment [5] deals with Dolichyl-diphosphooligosaccharide--protein glycosyltransferase subunit 1 (Homo sapiens) (UniProt P04843). Put plainly: Binding affinity to RPN1 in human NCI-H23 cells at 1 uM by mass spectrometry based pull down assay. The format is cell-based.
Dolichyl-diphosphooligosaccharide--protein glycosyltransferase subunit 1 (Homo sapiens), sequence (P04843 whole entry): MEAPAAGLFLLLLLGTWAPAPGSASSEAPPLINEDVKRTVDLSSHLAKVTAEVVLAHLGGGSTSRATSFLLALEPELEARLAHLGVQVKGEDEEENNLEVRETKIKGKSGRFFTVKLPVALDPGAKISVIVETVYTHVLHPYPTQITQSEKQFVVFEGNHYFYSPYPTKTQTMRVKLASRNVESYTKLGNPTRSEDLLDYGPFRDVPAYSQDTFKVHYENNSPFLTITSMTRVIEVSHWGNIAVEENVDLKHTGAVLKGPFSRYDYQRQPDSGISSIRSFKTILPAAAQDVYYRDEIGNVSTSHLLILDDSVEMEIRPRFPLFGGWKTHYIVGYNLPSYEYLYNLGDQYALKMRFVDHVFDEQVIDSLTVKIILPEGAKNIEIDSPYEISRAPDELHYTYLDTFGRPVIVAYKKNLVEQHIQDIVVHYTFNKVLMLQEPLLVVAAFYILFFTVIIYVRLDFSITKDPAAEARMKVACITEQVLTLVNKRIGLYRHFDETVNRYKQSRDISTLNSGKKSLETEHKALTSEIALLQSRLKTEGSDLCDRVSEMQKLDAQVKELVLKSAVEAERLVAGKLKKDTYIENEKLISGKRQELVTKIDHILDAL
Experiment [6] concerns the target Thymidylate kinase (Homo sapiens) (UniProt P23919). Description: Binding affinity to DTYMK in human NCI-H23 cells at 1 uM by mass spectrometry based pull down assay. The format is cell-based.
Experiment [7] deals with Eukaryotic translation initiation factor 5B (Homo sapiens) (UniProt O60841). Description: Binding affinity to EIF5B in human NCI-H23 cells at 1 uM by mass spectrometry based pull down assay. The format is cell-based.
Eukaryotic translation initiation factor 5B (Homo sapiens), sequence (O60841 whole entry): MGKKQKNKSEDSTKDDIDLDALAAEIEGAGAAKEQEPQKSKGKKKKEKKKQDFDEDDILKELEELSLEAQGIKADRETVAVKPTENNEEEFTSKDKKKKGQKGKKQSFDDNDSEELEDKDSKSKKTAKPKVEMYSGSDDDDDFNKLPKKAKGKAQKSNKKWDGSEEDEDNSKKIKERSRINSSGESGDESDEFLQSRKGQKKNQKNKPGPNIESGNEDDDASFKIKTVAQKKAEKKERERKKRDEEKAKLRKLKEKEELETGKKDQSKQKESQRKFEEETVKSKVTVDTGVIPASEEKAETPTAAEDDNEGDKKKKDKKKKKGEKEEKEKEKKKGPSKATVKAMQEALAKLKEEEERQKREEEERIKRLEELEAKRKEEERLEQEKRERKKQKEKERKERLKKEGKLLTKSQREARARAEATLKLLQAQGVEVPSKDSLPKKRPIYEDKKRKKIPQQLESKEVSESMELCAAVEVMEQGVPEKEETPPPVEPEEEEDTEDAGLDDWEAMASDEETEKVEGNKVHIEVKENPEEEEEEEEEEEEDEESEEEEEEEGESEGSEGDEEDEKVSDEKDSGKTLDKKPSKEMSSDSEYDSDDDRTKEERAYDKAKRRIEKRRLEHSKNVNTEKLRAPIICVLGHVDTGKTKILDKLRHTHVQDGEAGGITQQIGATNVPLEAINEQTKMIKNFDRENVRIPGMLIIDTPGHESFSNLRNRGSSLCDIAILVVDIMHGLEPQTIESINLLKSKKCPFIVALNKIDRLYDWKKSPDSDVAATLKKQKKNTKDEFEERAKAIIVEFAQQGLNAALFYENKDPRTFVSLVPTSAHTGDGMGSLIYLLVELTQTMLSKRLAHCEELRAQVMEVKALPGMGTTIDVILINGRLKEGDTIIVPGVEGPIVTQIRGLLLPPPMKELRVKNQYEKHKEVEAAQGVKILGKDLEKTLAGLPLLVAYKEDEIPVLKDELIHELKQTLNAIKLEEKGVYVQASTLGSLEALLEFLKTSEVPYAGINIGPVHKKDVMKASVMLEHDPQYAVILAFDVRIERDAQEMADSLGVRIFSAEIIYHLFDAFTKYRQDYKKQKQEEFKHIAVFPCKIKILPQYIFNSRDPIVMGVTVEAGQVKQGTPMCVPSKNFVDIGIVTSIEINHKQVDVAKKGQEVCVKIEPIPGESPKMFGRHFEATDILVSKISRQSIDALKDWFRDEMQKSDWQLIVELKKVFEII
The target in experiment [8] is Interleukin-1 receptor-associated kinase 1 (Homo sapiens) (UniProt P51617). Description: Binding affinity to IRAK1 in human NCI-H23 cells at 1 uM by mass spectrometry based pull down assay. The format is cell-based.
Experiment [9] concerns the target TBC1 domain family member 15 (Homo sapiens) (UniProt Q8TC07). Put plainly: Binding affinity to TBC1D15 in human NCI-H23 cells at 1 uM by mass spectrometry based pull down assay. The format is cell-based.
For experiment [10], the target named is Acidic leucine-rich nuclear phosphoprotein 32 family member B (Homo sapiens) (UniProt Q92688). Description: Binding affinity to ANP32B in human NCI-H23 cells at 1 uM by mass spectrometry based pull down assay. The format is cell-based.
Acidic leucine-rich nuclear phosphoprotein 32 family member B (Homo sapiens), sequence (Q92688 whole entry): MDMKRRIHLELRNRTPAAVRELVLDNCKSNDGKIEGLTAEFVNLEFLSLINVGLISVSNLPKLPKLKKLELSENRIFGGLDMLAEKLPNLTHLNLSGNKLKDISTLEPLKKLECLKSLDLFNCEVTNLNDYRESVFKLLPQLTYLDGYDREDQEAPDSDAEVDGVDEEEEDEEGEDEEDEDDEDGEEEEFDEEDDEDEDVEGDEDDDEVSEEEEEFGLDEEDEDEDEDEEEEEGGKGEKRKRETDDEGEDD
Experiment [11] concerns the target T2, Serine/threonine-protein kinase D2 (Homo sapiens) (UniProt Q9BZL6).
T2 sequence (whole entry): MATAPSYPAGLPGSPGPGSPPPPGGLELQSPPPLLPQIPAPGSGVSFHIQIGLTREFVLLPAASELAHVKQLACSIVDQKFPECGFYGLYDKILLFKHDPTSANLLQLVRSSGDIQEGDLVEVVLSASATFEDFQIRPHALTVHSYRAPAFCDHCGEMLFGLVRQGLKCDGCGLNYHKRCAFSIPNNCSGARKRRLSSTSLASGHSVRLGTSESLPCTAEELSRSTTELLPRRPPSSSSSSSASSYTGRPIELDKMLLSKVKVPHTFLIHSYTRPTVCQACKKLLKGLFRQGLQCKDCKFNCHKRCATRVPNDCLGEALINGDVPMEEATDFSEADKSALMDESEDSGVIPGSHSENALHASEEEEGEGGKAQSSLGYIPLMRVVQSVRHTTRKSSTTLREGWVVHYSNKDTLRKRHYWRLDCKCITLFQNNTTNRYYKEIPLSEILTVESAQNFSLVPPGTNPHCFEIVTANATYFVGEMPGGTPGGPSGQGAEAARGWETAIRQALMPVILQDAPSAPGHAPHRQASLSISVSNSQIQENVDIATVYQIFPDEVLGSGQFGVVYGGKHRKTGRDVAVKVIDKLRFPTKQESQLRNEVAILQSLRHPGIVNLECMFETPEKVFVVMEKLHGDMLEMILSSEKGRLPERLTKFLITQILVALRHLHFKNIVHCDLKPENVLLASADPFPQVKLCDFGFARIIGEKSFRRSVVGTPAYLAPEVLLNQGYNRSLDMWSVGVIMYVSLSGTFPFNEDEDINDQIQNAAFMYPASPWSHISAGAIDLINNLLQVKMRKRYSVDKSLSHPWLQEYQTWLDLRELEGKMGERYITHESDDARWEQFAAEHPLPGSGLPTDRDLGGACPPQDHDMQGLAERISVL
Description: Binding affinity to PRKD2 in human NCI-H358 cells at 1 uM by mass spectrometry based pull down assay. The format is cell-based.

Experiment [12] addresses Mitogen-activated protein kinase 1 (Homo sapiens) (UniProt P28482). Description: Binding affinity to MAPK1 in human NCI-H358 cells at 1 uM by mass spectrometry based pull down assay. The format is cell-based.
Experiment [13] addresses BLOC-2 complex member HPS6 (Homo sapiens) (UniProt Q86YV9). Description: Binding affinity to HPS6 in human NCI-H358 cells at 1 uM by mass spectrometry based pull down assay. The format is cell-based.
Experiment [14] addresses Kinesin-like protein KIF15 (Homo sapiens) (UniProt Q9NS87). Description: Binding affinity to KIF15 in human NCI-H358 cells at 1 uM by mass spectrometry based pull down assay. The format is cell-based.

The source made the active and inactive calls. The calls are words filed in the database; no cut-off is given here.

Kinesin-like protein KIF15 (Homo sapiens), sequence (Q9NS87 whole entry): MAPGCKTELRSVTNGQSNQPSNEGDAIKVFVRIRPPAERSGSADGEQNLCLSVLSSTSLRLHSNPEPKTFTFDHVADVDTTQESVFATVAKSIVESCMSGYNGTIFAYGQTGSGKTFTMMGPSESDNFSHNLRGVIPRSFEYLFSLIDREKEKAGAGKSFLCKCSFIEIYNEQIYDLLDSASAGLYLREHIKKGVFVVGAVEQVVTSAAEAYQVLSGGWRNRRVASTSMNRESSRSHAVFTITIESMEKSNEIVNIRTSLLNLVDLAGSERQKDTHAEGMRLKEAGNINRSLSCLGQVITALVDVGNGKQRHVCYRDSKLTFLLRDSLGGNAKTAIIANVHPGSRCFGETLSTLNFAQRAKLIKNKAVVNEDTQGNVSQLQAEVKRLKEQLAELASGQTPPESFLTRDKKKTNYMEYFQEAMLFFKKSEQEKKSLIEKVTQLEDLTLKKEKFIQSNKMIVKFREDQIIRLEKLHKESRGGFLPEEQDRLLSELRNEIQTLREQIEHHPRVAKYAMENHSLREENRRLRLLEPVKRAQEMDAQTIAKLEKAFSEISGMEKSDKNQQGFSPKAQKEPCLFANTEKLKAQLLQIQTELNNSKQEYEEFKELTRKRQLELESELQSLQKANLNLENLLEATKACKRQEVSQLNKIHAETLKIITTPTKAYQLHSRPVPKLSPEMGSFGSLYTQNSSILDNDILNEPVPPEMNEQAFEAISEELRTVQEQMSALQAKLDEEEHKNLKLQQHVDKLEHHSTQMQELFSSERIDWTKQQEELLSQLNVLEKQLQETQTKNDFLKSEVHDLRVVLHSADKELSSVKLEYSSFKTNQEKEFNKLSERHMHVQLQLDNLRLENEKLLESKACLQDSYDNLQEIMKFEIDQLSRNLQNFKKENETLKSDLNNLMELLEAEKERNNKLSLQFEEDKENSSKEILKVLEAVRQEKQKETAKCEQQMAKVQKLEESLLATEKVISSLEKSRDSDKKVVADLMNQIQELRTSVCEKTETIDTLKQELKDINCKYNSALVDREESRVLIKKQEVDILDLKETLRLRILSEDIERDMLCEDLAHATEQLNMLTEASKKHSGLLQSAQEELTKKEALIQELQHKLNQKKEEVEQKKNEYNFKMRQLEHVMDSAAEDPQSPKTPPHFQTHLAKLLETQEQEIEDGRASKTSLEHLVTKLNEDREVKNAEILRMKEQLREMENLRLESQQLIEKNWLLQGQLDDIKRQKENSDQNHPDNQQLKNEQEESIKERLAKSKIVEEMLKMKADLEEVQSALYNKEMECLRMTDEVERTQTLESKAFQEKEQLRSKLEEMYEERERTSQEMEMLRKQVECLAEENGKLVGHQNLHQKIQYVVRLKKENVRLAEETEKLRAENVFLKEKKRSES
BLOC-2 complex member HPS6 (Homo sapiens), sequence (Q86YV9 whole entry, one chain of several): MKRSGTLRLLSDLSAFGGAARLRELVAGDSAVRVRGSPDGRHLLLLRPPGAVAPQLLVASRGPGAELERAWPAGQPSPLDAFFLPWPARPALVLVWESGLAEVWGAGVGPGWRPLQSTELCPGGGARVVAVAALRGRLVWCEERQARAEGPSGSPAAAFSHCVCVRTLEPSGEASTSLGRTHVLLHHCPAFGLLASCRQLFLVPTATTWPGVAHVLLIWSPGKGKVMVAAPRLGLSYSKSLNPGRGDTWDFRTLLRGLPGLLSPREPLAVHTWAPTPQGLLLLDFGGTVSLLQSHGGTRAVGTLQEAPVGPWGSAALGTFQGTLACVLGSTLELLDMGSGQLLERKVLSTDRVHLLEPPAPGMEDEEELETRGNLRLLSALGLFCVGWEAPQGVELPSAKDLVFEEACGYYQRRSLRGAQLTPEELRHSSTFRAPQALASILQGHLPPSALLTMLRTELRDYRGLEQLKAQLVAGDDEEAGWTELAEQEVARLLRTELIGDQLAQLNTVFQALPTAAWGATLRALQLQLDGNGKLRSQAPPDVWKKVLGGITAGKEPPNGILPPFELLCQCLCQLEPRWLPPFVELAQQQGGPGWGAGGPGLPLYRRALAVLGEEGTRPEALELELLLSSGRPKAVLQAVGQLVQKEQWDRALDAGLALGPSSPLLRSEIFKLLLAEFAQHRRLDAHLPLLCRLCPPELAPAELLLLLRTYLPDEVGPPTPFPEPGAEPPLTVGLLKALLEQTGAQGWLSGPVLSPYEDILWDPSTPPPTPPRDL

Regarding `COc1cc(O)c2c(c1)/C=C/C[C@H](O)[C@H](O)C(=O)/C=C\C[C@H](C)OC2=O`, the Activity in [1] was 0.2%; in [2], 78%.
Take `C=CC(=O)Nc1ccccc1Nc1nc(Nc2ccc(N3CCN(CCOCCOCCOCCNC(=O)CCCC[C@@H]4SC[C@@H]5NC(=O)N[C@@H]54)CC3)cc2)ncc1Cl`: the outcome in [3], in experiment [4], in experiment [5], in experiment [6], in [7] and in [8] was Active. Moreover, the outcome in experiment [9], in [10], in experiment [11], in experiment [12], in [13] and in [14] was Active.

The values are drawn from ChEMBL document CHEMBL4118021, “Studies of TAK1-centered polypharmacology with novel covalent TAK1 inhibitors” (Bioorg Med Chem, 2017).
